≈ marks a conversion by molar mass, not a printed value. Where “and” joins values, the source holds several entries; their conditions need not be identical. Equal values may be shown once.
Experiments:
MRSA strain LAC = assay: Selection of spontaneous resistant mutants, frequency; format: cell-based, Staphylococcus aureus; settings: 8x MIC, 3 d incubation
MRSA COL strain = assay: Mouse peritonitis-sepsis model; format: in vivo, Staphylococcus aureus; settings: single dose 24 mg/kg intraperitoneal, 1 h post-infection
LAC yceI::Tn azoR2 = assay: MIC; format: cell-based, Staphylococcus aureus
Procedure, shortened: (§1)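 Overnight cultures were grown in 5 mL Mueller-Hinton at 37 °C with shaking at 200 rpm. They were diluted 1/1000 into 96-well plates holding serial dilutions of test compound in Mueller-Hinton broth. Plates were sealed against drying and incubated statically at 37 °C for 18 h before reading. All strains are isogenic and in the LAC background.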

[1] = tested on: JSF-3151–resistant strains; assay: MIC versus JSF-3151-resistant strains compared to the parental strain; format: cell-based, Staphylococcus aureus; settings: yceI promoter mutants versus parent
S. aureus LAC pLL39 = assay: MIC; format: cell-based, Staphylococcus aureus; settings: genotype pLL39, LAC background
Vero cells = format: cell-based; settings: 72 h
LAC azoR::Tn = assay: MIC; format: cell-based, Staphylococcus aureus; settings: genotype azoR::Tn, LAC background
Procedure, shortened: as §1

LAC yceI::Tn pCM28_azoR = assay: MIC; format: cell-based, Staphylococcus aureus
Procedure, shortened: as §1

[2] = tested on: S. aureus LAC pLL39_yceI1; assay: MIC; format: cell-based, Staphylococcus aureus; settings: genotype pLL39_yceI1, LAC background
[3] = Mouse pharmacokinetic study; format: in vivo; settings: CD-1 mice, oral 25 mg/kg, 0.5-5 h
Procedure, shortened: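 Two female CD-1 mice received one oral 25 mg/kg dose in 20% DMA/80% PEG300. K2EDTA blood was taken pre-dose and at 0.5, 1, 3 and 5 h, and plasma was stored at −80 °C. Samples were precipitated with acetonitrile/methanol containing a verapamil internal standard and analysed by LC-MS/MS in MRM positive mode. Standard curves were made in CD-1 plasma, and QCs had to fall within 20% of nominal.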

[4] = tested on: S. aureus LAC yceI::Tn pLL39_yceI1; assay: MIC; format: cell-based, Staphylococcus aureus; settings: genotype yceI::Tn pLL39_yceI1, LAC background
[5] = tested on: S. aureus LAC pLL39_yceI2; assay: MIC; format: cell-based, Staphylococcus aureus; settings: genotype pLL39_yceI2, LAC background
MSSA ATCC 25923 = assay: MIC, drug susceptibility assay; format: cell-based, Staphylococcus aureus; settings: 18 h, 37 °C, visual inspection
LAC yceI::Tn strain = assay: Selection of spontaneous resistant mutants, frequency; format: cell-based, Staphylococcus aureus
LAC yceI::Tn azoR3 = assay: MIC; format: cell-based, Staphylococcus aureus
LAC yceI::Tn azoR4 pCM28 = assay: MIC; format: cell-based, Staphylococcus aureus
Procedure, shortened: as §1

[6] = tested on: LAC yceI::Tn azoR2 pCM28_azoR; assay: MIC; format: cell-based, Staphylococcus aureus
Procedure, shortened: as §1

S. aureus (ATCC 43300) = assay: Nitric oxide release assay, Griess reagent; format: cell-based, Staphylococcus aureus; settings: 100 μM, over 48 h; positive control DEA-NONOate
Procedure, shortened: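 ATCC 43300 was grown in Mueller-Hinton medium to OD600 0.4 and split three ways: untreated, 100 μM test compound, or 100 μM DEA-NONOate. At 24 and 48 h, samples were centrifuged and supernatants were mixed with fresh Griess reagent for 30 min at room temperature. Absorbance at 548 nm was converted to nitrite against sodium nitrite standards (50–0.78 μM, 2-fold) made in medium.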

O=C(Nc1cc(Cl)cc2cccnc12)c1ccc([N+](=O)[O-])s1 [JSF-3151]
frequency of resistant mutants (MRSA strain LAC): 6 x 10^−8 | mice surviving 3 d post-administration (MRSA COL strain): 2 out of 12 | survival 3 d post-administration (MRSA COL strain): 16.7% | MIC shift versus yceI::Tn parental strain (LAC yceI::Tn azoR2; azoR2 (Trp60stop)): 32 fold | MIC (LAC yceI::Tn azoR2; genotype yceI::Tn azoR2): 25 mg/L (≈ 74.9 µM) | loss of susceptibility of three representative mutants [1]: > 16 fold | MIC (S. aureus LAC pLL39): 6.2 mg/L (≈ 18.6 µM) | Vero cell CC50 (Vero cells): > 50 mg/L | CC50 (Vero cells; read-out: Vero cell CC50): > 150 µM | MIC (LAC azoR::Tn): 50 mg/L (≈ 150 µM) | MIC (LAC yceI::Tn pCM28_azoR): 0.78 mg/L (≈ 2.34 µM) | MIC [2]: 50 mg/L (≈ 150 µM) | mouse plasma level relative to MIC [3]: inability to reach the MIC over a 5 h time period | MIC [4]: 50 mg/L (≈ 150 µM) | MIC [5]: 50 mg/L (≈ 150 µM) | MSSA ATCC 25923 MIC (MSSA ATCC 25923): 1.6 μg/mL and 4.8 μM | MSSA ATCC 25923 MIC (MSSA ATCC 25923; listed as Z296972134 (3151)): 1.6 μg/mL and 4.8 μM | frequency of heritable resistance (LAC yceI::Tn strain): approximately 3 x 10^−8 | MIC shift versus yceI::Tn parental strain (LAC yceI::Tn azoR3; azoR3 (Thr121Ile)): 64 fold | MIC (LAC yceI::Tn azoR3; genotype yceI::Tn azoR3): >50 mg/L | MIC (LAC yceI::Tn azoR4 pCM28): 25 mg/L (≈ 74.9 µM) | MIC [6]: 1.5 mg/L (≈ 4.49 µM) | NO• production as nitrite in supernatant (Griess reagent) (S. aureus (ATCC 43300)): neither DAF-FM (over 2 h) nor the Griess reagent (over 48 h) evidenced NO• production

— PMC8591627 (ACS infectious diseases, 2021)
